A selection: hits, their analogues and other compounds. The true share with any hit is near 2.5%.
Tb MetRS inh = blocks T. brucei methionyl-tRNA synthetase activity | purified T. brucei MetRS, ATP depletion, Kinase-Glo luminescence | inhibition, % at 11.9 µM | actives 0.4% (n = 360,000) | AID 624268;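 active = inhibition above a per-plate cutoff of the control wells' mean inhibition plus 3 SD, cut at about 5.5% in these data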;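 note: 0% = DMSO wells median and 100% = median of wells with control inhibitor compound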
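Dosing: 11.9 µM compound single dose, 0.9% DMSO; Assay system: purified T. brucei MetRS enzyme; Measured by: Kinase-Glo luciferase luminescence reporting remaining unconsumed ATP; Schedule: 15 min plus 2 h at 25 °C.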
MC4R barr agon = human MC4R agonism via beta-arrestin; P32245; U2OS MC4R beta-arrestin complementation, luminescence; percent of melanotan II response, DMSO zero; activation, % at 8.9 µM; actives 0.98% (n = 360,000); AID 540308;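 active = activation above a per-plate cutoff, the mean activation of sample wells on that plate plus 3 SD, cut at about 8% in these data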
Target sequence (P32245 whole entry, looked up): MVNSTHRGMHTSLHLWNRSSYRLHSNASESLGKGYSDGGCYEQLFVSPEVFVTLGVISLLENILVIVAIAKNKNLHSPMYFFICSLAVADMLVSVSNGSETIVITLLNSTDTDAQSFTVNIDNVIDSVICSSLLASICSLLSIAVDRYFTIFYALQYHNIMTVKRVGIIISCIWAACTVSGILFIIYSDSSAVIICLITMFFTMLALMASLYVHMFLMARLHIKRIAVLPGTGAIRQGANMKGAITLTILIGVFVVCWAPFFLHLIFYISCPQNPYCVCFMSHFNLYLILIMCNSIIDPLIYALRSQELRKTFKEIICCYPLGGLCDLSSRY
A1 inh = inhibitors of the anti-apoptotic protein A1, read as caspase activation. MEF A1-2A-BIM cells, Caspase-Glo 3/7 luminescence, 3 h; percent of clofoctol response, vehicle zero. actives 0.066% (n = 330,000). caspase activation, % (concentration not given with the values);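 active = over half of replicate activation scores above 10%, or exactly half above 10 with the replicate mean above 10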
NALP1 inh = inhibitors of NALP1 inflammasome in yeast; S. cerevisiae NALP1/ASC/caspase-1 growth, X-gal OD620, 72 h; inhibition, % at 10 µM; actives 0.61% (n = 280,000); AID 2071; in the data active = inhibition mostly above about 24%, no sharp cut-off; inactive = mostly below about 32%
MC4R antagonist = blocks human MC4R cAMP signaling. MC4R-expressing cells, MTII-stimulated cAMP, LANCE TR-FRET. P32245. inhibition, % at 6.5 µM. actives 0.48% (n = 360,000). AID 540295;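 active = inhibition above its plate's cutoff, the mean of tested wells on that plate plus 3 SD, cut at about 29% in these data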;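 note: 0% = Melanotan II alone and 100% = Melanotan II plus saturating MCL0020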
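Material – human MC4R-expressing U2OS cells · Repeats – no replicates · Detection – TR-FRET with Eu-cAMP and labeled anti-cAMP, 671 nm · Times – compound 30 min, challenge 1 h, detection 1 h · Compound – single nominal compound dose of 6.5 µM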
NALP3 yeast inh = inhibitors of NALP3 inflammasome in yeast; Yeast reconstituted NLRP3/ASC/caspase-1, beta-gal luminescence, 24 h; inhibition, % at 10 µM; actives 0.39% (n = 330,000);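 active = inhibition of 50% or more; inactive = inhibition below 50%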;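 note: plate controls were induced DMSO wells for no effect and uninduced yeast grown without galactose for full effect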
U2OS cAMP counter = nonselective cAMP signaling inhibitor, MC4R antagonist counter-screen; shares compounds with MC4R antagonist; parental U2OS, forskolin cAMP, LANCE TR-FRET; inhibition, % at 6.5 µM; actives 26% (n = 1,600);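 active = mean inhibition over triplicates above the low-control well mean plus 3 SD, set per campaign, cut at about 13% in these data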;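 note: signal is single emission at 671 nm which falls as cellular cAMP rises; 0% = forskolin-stimulated wells and 100% = buffer without forskolin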
MC4R cAMP antag = human MC4R cAMP antagonism confirmation | shares compounds with MC4R antagonist | MC4R-expressing cells, MTII-stimulated cAMP, TR-FRET | inhibition, % at 6.5 µM | actives 27% (n = 1,600); in the data active = inhibition above about 29%;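 note: 0% = agonist stimulated wells alone and 100% = agonist stimulated wells plus saturating reference antagonist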
An asterisk follows results filed as active; . = not tested or not shown.

SMILES | Tb MetRS inh | MC4R barr agon | A1 inh | NALP1 inh | MC4R antagonist | NALP3 yeast inh | U2OS cAMP counter | MC4R cAMP antag
CC(C)C(=O)N1CCC2(CC1)Oc1ccc(Cl)cc1C(=O)C21CC(c2ccccc2)=NO1 (stereo not drawn) | 0 | -2 | 1 | 7 | 29* | 11 | 2 | 14
CNCCNC[C@H](Cc1cccc2ccccc12)NCCc1ccccc1 | 0 | 1 | 0 | . | 1 | 4 | . | .
CCCCCCNc1nc(-c2ccc(OC)cc2)c(CCC(=O)O)s1 | 0 | 1 | -1 | 29 | 30* | 28 | -3 | -1
CCc1nc2ccccc2[nH]c1=O | 0 | -2 | -1 | 0 | -1 | 16 | . | .
COc1cc(-c2cc(C(=O)Nc3ccncc3)c3ccccc3n2)cc(OC)c1OC | 0 | -1 | -2 | . | 6 | 12 | . | .
CCN(CC)C(=O)C(C)N(C#N)c1nc(Cl)nc(N(C)C)n1 (stereo not drawn) | 0 | -2 | 1 | -4 | 43* | 16 | 11 | 28
Cc1cc2nccc(-c3ccc(F)cc3)n2n1 | 1 | 1 | 1 | 7 | 16 | 7 | . | .
CCOc1ccc(N(CC(=O)N/N=C/c2cccnc2)S(C)(=O)=O)cc1 | 0 | 1 | 0 | -2 | 31* | 14 | -1 | 1
COC(=O)c1ccccc1C(=O)c1cccc2ccccc12 | -1 | -1 | -2 | 10 | 5 | 33 | . | .
O=C(Nc1ccc(Cl)cn1)C1CCCN(c2ncnc3c2nc2n3CCCCC2)C1 (stereo not drawn) | 0 | -1 | 0 | 6 | 30* | 19 | -2 | 7
Cc1cc(C)c(NC(=O)COC(=O)COc2ccc3c(C)cc(=O)oc3c2)c(Cl)c1 | 0 | 0 | 0 | . | 5 | 20 | . | .
CCN(CC)C(=O)C1=C(C)N(Cc2ccccc2)C(=O)C(CC(=O)NCCCN(C)C)C1 (stereo not drawn) | 0 | 1 | . | . | -4 | . | . | .
COc1cccc(CNC(=O)COC(=O)CCS(=O)(=O)c2ccc(C)cc2)c1 | 0 | -2 | . | . | 30* | 9 | 0 | 10
Cc1ccc2c(c1)CCCN2C(=O)c1ccncc1 | -1 | 1 | 1 | 8 | 29* | 13 | -5 | 4
O=C(Nc1nc(=O)n(C(=O)C2CC2)s1)c1ccccc1 | 0 | 1 | 0 | 32 | 30* | 14 | 1 | -2
O=C(OCC(=O)N(CCc1ccccc1)Cc1ccccc1)c1cccc(O)c1 | 0 | -3 | -2 | 7 | 5 | 6 | . | .
Cc1cc(O)c(C(C[N+](=O)[O-])c2ccc(Cl)cc2Cl)c(=O)o1 (stereo not drawn) | -1 | -1 | 0 | -8 | -2 | 12 | . | .
COC(=O)c1cc2c(ccn2-c2ccc(F)cc2)n1CC(=O)OC(C)C | 0 | 0 | 1 | 6 | 31* | 30 | 4 | 2
CC(=O)Nc1ccc(C(=O)N2CCCCC2c2cc(C(=O)NCc3cccnc3)no2)cc1 (stereo not drawn) | 0 | -1 | . | . | -1 | . | . | .
CN1/C(=C\C(=O)c2cccs2)C(C)(C)c2ccccc21 | 1 | 0 | 2 | 52 | 5 | 14 | . | .
CC(OC(=O)C1CC1)C(=O)Nc1ncc(Cl)cc1Cl (stereo not drawn) | 0 | -2 | 0 | . | 2 | -4 | . | .
O=C(Nc1nnc(-c2ccccc2)s1)c1cc(S(=O)(=O)N2CCOCC2)c(Cl)cc1Cl | 0 | -2 | -1 | 18 | 32* | 10 | 11 | 26
CCOc1ccc(NC(=O)CNC(=O)c2nn(-c3ccc(OC)c(OC)c3)c(=O)c3ccccc23)cc1 | 0 | 1 | 0 | 6 | 38* | 13 | 13 | 19
CN(C(=O)COC(=O)CSc1ccc([N+](=O)[O-])cc1)C1CCS(=O)(=O)C1 (stereo not drawn) | 0 | 1 | 1 | . | -3 | 18 | . | .
CC(C)[C@H](NC(=O)OC(C)(C)C)c1nnc(S(=O)(=O)Cc2c(F)cccc2Cl)o1 | 0 | -3 | 0 | 9 | 64* | 8 | 27* | 34*
SMILES | Tb MetRS inh | MC4R barr agon | A1 inh | NALP1 inh | MC4R antagonist | NALP3 yeast inh | U2OS cAMP counter | MC4R cAMP antag
Cc1cc(Br)ccc1SCC(=O)OCC(O)=C(C#N)c1nc2ccccc2[nH]1 | 0 | 6 | . | . | 7 | . | . | .
C1CCCN(c2nc3nonc3nc2N2CCCCCC2)CC1 | -1 | 0 | 0 | 6 | 0 | 5 | . | .
COc1ccccc1NS(=O)(=O)c1cccc(NC(=O)c2cc3ccccc3oc2=O)c1 | 0 | 7 | 0 | 39 | 29* | -3 | -5 | -11
COC(=O)COc1ccc(S(=O)(=O)N2CCN(c3ccc(OC)cc3)CC2)cc1 | 0 | -1 | -1 | 6 | 30* | 4 | 18* | 46*
CC(=O)c1sc(NC(=O)c2cccc(N3C(=O)CCC3=O)c2)nc1-c1ccccc1 | 0 | -2 | 0 | . | 68* | 10 | 10 | 1
CCN(C(=O)COC(=O)CSc1ccc(C(N)=O)cc1[N+](=O)[O-])C1CCCCC1 | 0 | -1 | 0 | 6 | 33* | -2 | 7 | 30*
CCOC(=O)N1CCN(C(=O)c2cc3c(-c4cccc(OC)c4)nn(C)c3s2)CC1 | -1 | 0 | 1 | 9 | 30* | 17 | 5 | 15
CC(=O)Nc1ccccc1OCCOc1ccc(Br)cc1 | 2 | -1 | 1 | -4 | 36* | 1 | 1 | -4
CSc1ccccc1-c1n[nH]c(=S)o1 | 0 | -2 | . | -48 | 90* | 13 | 50* | 94*
CC(=O)Nc1cccc(OC(=O)COc2ccc(Br)cc2)c1 | 0 | 2 | 0 | 19 | 29* | 8 | -1 | 4
O=C(CN1C(=O)C2CC=CCC2C1=O)N1CCN(c2ccc([N+](=O)[O-])cc2)CC1 (stereo not drawn) | 0 | 1 | 0 | 2 | 31* | 5 | -4 | -17
COCCNC(=O)C(c1ccccc1F)N(C(=O)C(=O)NC1CCCC1)C1CCCCC1 (stereo not drawn) | 1 | -1 | -1 | 12 | 29* | -5 | -1 | -5
CN1C(=O)/C(=C/c2ccc(OCc3ccc(F)cc3)cc2)N(C)C1=S | -1 | -1 | 0 | 0 | -2 | 14 | . | .
Cc1c(Cl)ccc2c(C(N)=O)cc(-c3ccccn3)nc12 | -1 | -2 | 1 | 13 | -6 | 21 | . | .
O=c1cn[nH]c2ccc(Br)cc12 | 0 | 1 | . | . | 6 | . | . | .
CCCCCCn1c(=O)n2n(c1=O)C[C@]1(OC(=O)NC3CC3)CN(S(=O)(=O)c3ccc(C)cc3)C[C@]1(O)C2 | 0 | 0 | . | . | 8 | . | . | .
O=C(CSc1nc2c(sc3ccccc32)c(=O)n1Cc1ccccc1)NCC1CCCO1 (stereo not drawn) | 0 | -2 | 0 | 2 | 2 | 2 | . | .

Screening data: PubChem BioAssay, several laboratories
